In ChEMBL document CHEMBL3414467, “Exploring the 7-oxo-thiazolo[5,4-d]pyrimidine core for the design of new human adenosine A3 receptor antagonists. Synthesis, molecular modeling studies and pharmacological evaluation” (Eur J Med Chem, 2015) one finds inhibition, Ki and IC50 data, which are given here for two compounds.

Assay [1] addresses T1, Adenosine receptor A1 (Homo sapiens) (UniProt P30542).
T1 sequence (whole entry): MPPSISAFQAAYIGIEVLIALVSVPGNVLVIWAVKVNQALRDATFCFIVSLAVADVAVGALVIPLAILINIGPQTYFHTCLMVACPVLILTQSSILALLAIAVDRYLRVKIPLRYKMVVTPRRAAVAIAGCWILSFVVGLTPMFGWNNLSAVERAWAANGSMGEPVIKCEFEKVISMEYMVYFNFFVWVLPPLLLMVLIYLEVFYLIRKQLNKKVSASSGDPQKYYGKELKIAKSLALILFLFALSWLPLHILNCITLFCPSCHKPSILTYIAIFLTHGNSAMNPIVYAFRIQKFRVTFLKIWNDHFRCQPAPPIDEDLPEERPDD
Nature of the assay: Displacement of [3H]DPCPX from human adenosine A1 receptor expressed in CHO cell membranes at 1 uM incubated for 120 mins by scintillation counting method. A digest of the protocol:
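Membranes from hA1-CHO cells (50 μg protein/assay), pretreated with adenosine deaminase 2 IU/mL, 30 min at 37 °C. Incubated with 1 nM [3H]DPCPX in 50 mM Tris HCl pH 7.4 for 120 min at 25 °C. Nonspecific binding defined with 1 μM DPCPX. Test compounds at 1 μM, reported as percent inhibition. Separation by GF/B filtration; read by scintillation counting.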
(In general: Loss of bound radioactivity is the signal in a displacement assay; it reports binding, not function.)

The target in assay [2] is Adenosine receptor A2a (Homo sapiens) (UniProt P29274). Nature of the assay: Displacement of [3H]ZM241385 from human adenosine A2A receptor expressed in CHO cell membranes at 1 uM incubated for 60 mins by scintillation counting method. A digest of the protocol:
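Membranes from hA2A-CHO cells (50 μg protein/assay), deaminase-treated. Incubated with 1 nM [3H]ZM241385 in 50 mM Tris HCl, 10 mM MgCl2, pH 7.4 for 60 min at 4 °C. Nonspecific binding defined with 1 μM ZM241385. Test compounds at 1 μM, reported as percent inhibition. Filter separation; scintillation counting.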

For assay [3], the target named is T2, Adenosine receptor A3 (Homo sapiens, UniProt P0DMS8).
T2 sequence (P0DMS8 whole entry): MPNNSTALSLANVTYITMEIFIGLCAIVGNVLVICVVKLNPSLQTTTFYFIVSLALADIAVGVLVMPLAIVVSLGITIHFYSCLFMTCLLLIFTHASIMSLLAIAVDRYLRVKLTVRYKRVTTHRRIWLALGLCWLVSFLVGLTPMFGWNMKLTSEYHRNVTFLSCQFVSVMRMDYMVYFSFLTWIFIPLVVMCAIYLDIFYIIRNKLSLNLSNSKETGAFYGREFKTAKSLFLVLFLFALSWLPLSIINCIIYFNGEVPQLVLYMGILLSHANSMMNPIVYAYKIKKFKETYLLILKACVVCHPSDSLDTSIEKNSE
Description: Displacement of [125I]AB-MECA from human adenosine A3 receptor expressed in CHO cell membranes incubated for 120 mins by scintillation counting method. A digest of the protocol: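 Membranes from hA3-CHO cells (50 μg protein/assay), pretreated with 2 IU/mL adenosine deaminase. Incubated with 0.5 nM [125I]AB-MECA in 50 mM Tris HCl, 10 mM MgCl2, 1 mM EDTA, pH 7.4, with six to eight compound concentrations; percent inhibition taken at 1 μM. Ki from IC50 by Cheng–Prusoff, means of four assays in duplicate.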

The target in assay [4] is T3, Adenosine receptor A2b (Homo sapiens) (UniProt P29275).
T3 sequence (whole entry): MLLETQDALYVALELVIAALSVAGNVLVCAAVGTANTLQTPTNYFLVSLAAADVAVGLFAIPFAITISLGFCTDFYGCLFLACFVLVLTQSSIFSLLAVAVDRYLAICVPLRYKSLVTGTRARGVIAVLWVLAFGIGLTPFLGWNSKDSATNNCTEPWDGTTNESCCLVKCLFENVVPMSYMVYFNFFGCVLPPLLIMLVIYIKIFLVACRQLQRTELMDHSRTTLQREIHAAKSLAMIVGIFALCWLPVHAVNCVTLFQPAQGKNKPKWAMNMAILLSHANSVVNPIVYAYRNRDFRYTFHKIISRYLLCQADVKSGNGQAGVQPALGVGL
Nature of the assay: Antagonist activity against human adenosine A2B receptor expressed in CHO cells assessed as inhibition of NECA-induced cAMP production at 1 uM by scintillation counting method. It counts as functional, cell-based. A digest of the protocol: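 hA2B-transfected CHO cells (1 × 10⁶ cells/assay) in buffered saline-glucose medium with 2 IU/mL adenosine deaminase and Ro 20-1724, preincubated 10 min at 37 °C, stimulated with 200 nM NECA; test compounds at 1 μM, reported as percent inhibition. Stopped with cold 6% TCA, ether-extracted; cAMP measured by competition binding with [3H]cAMP and beef adrenal binding protein.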
(Changes in cAMP serve as a functional read-out for many G protein-coupled receptors.)

Assay [5] addresses T2, Adenosine receptor A3. Nature of the assay: Antagonist activity against human adenosine A3 receptor expressed in CHO cells assessed as blockade of Cl-IB-MECA-induced inhibition of forskolin-induced cAMP production by scintillation counting method. It counts as functional, cell-based. A digest of the protocol:
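hA3-transfected CHO cells (1 × 10⁶ cells/assay) in buffered medium pH 7.4 with 2 IU/mL adenosine deaminase and Ro 20-1724, preincubated 10 min at 37 °C; antagonists tested against 100 nM Cl-IB-MECA. Stopped with cold TCA; cAMP measured by [3H]cAMP competition binding with adrenal binding protein. IC50 from sigmoid nonlinear regression, mean of four experiments.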

Adenosine receptor A2a (Homo sapiens), sequence (P29274 whole entry): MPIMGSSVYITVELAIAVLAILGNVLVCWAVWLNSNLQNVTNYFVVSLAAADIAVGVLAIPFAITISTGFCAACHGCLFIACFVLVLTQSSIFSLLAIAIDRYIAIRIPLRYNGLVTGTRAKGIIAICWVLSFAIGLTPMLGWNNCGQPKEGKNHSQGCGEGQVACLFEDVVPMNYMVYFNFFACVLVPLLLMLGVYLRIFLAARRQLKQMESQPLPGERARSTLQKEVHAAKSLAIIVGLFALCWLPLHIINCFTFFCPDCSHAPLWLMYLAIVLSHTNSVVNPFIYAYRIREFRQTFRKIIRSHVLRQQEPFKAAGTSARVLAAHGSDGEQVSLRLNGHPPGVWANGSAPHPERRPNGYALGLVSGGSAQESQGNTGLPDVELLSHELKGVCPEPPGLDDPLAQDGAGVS

As usually defined, the inhibition is the drop in the measured response relative to a control, in per cent. For orientation: Ki means a dissociation constant, usually derived from enzyme kinetics or from competition with a known ligand. By IC50 is commonly meant the concentration that gives 50% inhibition. As to `Cc1nc2sc(-c3ccccc3)nc2c(=O)[nH]1`, the inhibition in assay [1] turned out to be 11%; in assay [2], 1%; in assay [4], 1%. At Adenosine receptor A3 [3], this compound returned a Ki of 85 nM. Also, the concentration for half-maximal inhibition (IC50) on Adenosine receptor A3 [5] was found to be 221 nM.

Turning to `Cc1nc2sc(-c3ccc(Cl)cc3)nc2c(=O)[nH]1`, the inhibition in assay [1], in assay [2] and in assay [4] was 1% each time. At Adenosine receptor A3 [3], this compound displayed a Ki of 18 nM. Moreover, the IC50 on Adenosine receptor A3 [5] turned out to be 42 nM.
